Measured values: publication PMC9290503 (British Journal of Clinical Pharmacology, 2021)

Tests used:
[1] = Study 1003 MRD cohorts plasma pharmacokinetics; type: in vivo, human; settings: for AUC0–24, mean (CV%) / AUC0–∞, mean (CV%) / C max, mean (CV%) / t max, median (range) / t ½z, mean (CV%): plasma
human LSD1 = settings: targets the catalytic FAD in the LSD1 active site; no reference given; cited from earlier work
[2] = Safety and tolerability, Study 1001; type: in vivo, human
How it was run: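 Double-blind, placebo-controlled single oral doses (5–60 mg) in healthy adults aged 18–55, given after at least 10 h fasting, with sentinel dosing in the first cohort. Monitored AEs, physical and neurological exams, vital signs, flagged clinical labs and 12-lead ECG. TEAEs counted from first dose to 30 days after. Semen analysis and serum FSH, LH, testosterone and inhibin B were taken at baseline and one or two spermatogenic cycles post-dose. Follow-up to day 60 (±2).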

[3] = Study 1001 single-dose urine pharmacokinetics; type: in vivo, human; settings: for Aet, mean (CV%) / CLR, mean (CV%) / fe,t, mean (CV%): urine, Study 1001
[4] = system: rodent models of neurodevelopmental disorder; settings: two rodent models of neurodevelopmental disorder; ref [8]; cited from earlier work
[5] = preliminary toxicology studies in animals; no reference given; cited from earlier work
[6] = Study 1003 SRD cohort plasma pharmacokinetics; type: in vivo, human; settings: fasted
How it was run: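 Healthy women received a single oral 120 mg dose, then 160 mg after a washout of at least 14 days (placebo-controlled). Plasma was sampled pre-dose and at 0.25–72 h. Free base was measured by validated UPLC–MS/MS after protein precipitation (calibration 0.5–1000 ng mL−1). Noncompartmental parameters used actual sampling times, with values below LLOQ set to zero.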

[7] = 20 mg q.d., non‐Japanese, Day 1
[8] = 20 mg q.d., non‐Japanese, Day 10
[9] = 60 mg q.d., non‐Japanese, Day 1
[10] = 60 mg q.d., non‐Japanese, Day 10
[11] = 160 mg q.d., non‐Japanese, Day 1
[12] = 160 mg q.d., non‐Japanese, Day 10

Cl.O=C(NC1CCOCC1)c1csc([C@@H]2C[C@H]2NCC2CC2)c1 [TAK‐418]
PK linearity point estimate, Day 10 AUC0–24 compared with Day 1 AUC0–∞ ([1]; 20 mg q.d.): 1.29
AUC0–24, Japanese vs non‐Japanese participants ([1]; 20 mg, Day 1): 1.21 fold
AUC0–24, Japanese compared with non‐Japanese participants ([1]; 20 mg, Day 10 steady state): approximately the same
PK linearity point estimate, Day 10 AUC0–24 compared with Day 1 AUC0–∞ ([1]; 60 mg q.d.): 1.13
PK linearity point estimate, Day 10 AUC0–24 compared with Day 1 AUC0–∞ ([1]; 160 mg q.d.): 1.06
mean terminal disposition phase half‐life (t ½z) at steady state ([1]; 20–160 mg q.d.): 4.35 to 5.36 h
median t max at steady state ([1]; Day 10, 20–160 mg q.d.): 1.00 to 1.26 h
AUC0–24, mean (CV%) ([1]; 20 mg q.d., Japanese, Day 1): 610.3 (14.4) h*ng mL^−1
AUC0–∞, mean (CV%) ([1]; 20 mg q.d., Japanese, Day 1): 619.0 (14.8) h*ng mL^−1
C max, mean (CV%) ([1]; 20 mg q.d., Japanese, Day 1): 154.7 (6.0) ng mL^−1
t max, median (range) ([1]; 20 mg q.d., Japanese, Day 1): 1.00 (0.50–1.50) h
AUC0–24, mean (CV%) ([1]; 20 mg q.d., Japanese, Day 10): 677.3 (10.9) h*ng mL^−1
C max, mean (CV%) ([1]; 20 mg q.d., Japanese, Day 10): 171.3 (6.0) ng mL^−1
t max, median (range) ([1]; 20 mg q.d., Japanese, Day 10): 1.00 (1.00–1.50) h
t ½z, mean (CV%) ([1]; 20 mg q.d., Japanese, Day 10): 4.350 (14.4) h
AUC0–24, mean (CV%) [1, 7]: 503.3 (32.9) h*ng mL^−1
AUC0–∞, mean (CV%) [1, 7]: 515.3 (33.4) h*ng mL^−1
C max, mean (CV%) [1, 7]: 85.2 (33.8) ng mL^−1
t max, median (range) [1, 7]: 1.75 (1.00–3.00) h
AUC0–24, mean (CV%) [1, 8]: 668.2 (34.2) h*ng mL^−1
C max, mean (CV%) [1, 8]: 117.8 (30.1) ng mL^−1
t max, median (range) [1, 8]: 1.26 (1.00–2.00) h
t ½z, mean (CV%) [1, 8]: 4.997 (10.1) h
AUC0–24, mean (CV%) [1, 9]: 1445.5 (24.4) h*ng mL^−1
AUC0–∞, mean (CV%) [1, 9]: 1476.7 (25.4) h*ng mL^−1
C max, mean (CV%) [1, 9]: 276.0 (21.6) ng mL^−1
t max, median (range) [1, 9]: 1.50 (1.00–4.00) h
AUC0–24, mean (CV%) [1, 10]: 1660.5 (25.4) h*ng mL^−1
C max, mean (CV%) [1, 10]: 307.2 (17.0) ng mL^−1
t max, median (range) [1, 10]: 1.250 (1.00–3.00) h
t ½z, mean (CV%) [1, 10]: 4.923 (17.8) h
AUC0–24, mean (CV%) [1, 11]: 3747.3 (6.4) h*ng mL^−1
AUC0–∞, mean (CV%) [1, 11]: 3822.0 (5.7) h*ng mL^−1
C max, mean (CV%) [1, 11]: 679.3 (28.8) ng mL^−1
t max, median (range) [1, 11]: 1.50 (1.00–3.00) h
AUC0–24, mean (CV%) [1, 12]: 4058.3 (6.1) h*ng mL^−1
C max, mean (CV%) [1, 12]: 697.7 (14.7) ng mL^−1
t max, median (range) [1, 12]: 1.00 (1.00–1.50) h
t ½z, mean (CV%) [1, 12]: 5.357 (8.7) h
inhibition of LSD1 activity (human LSD1): irreversibly inhibits the activity of human LSD1
semen parameters or serum hormone levels ([2]; 23 male participants): no clinically relevant changes
laboratory test results, vital signs or electrocardiogram readings ([2]; Study 1001): No clinically significant changes
nausea, most common TAK‐418‐related TEAE ([2]; Study 1001): reported in one participant administered TAK‐418 15 mg and another administered TAK‐418 40 mg
serious AEs, suicidal ideation/behaviour, deaths ([2]; Study 1001): no serious AEs (SAEs), suicidal ideation/behaviour or deaths were reported
testicular pain ([2]; one at 15 mg (unrelated), one at 40 mg (study‐drug related)): two men given TAK‐418 reported testicular pain
participants reporting TEAEs ([2]; single dose 5–60 mg while fasting, 13 participants): 43%
severity of TEAEs ([2]; single dose up to 60 mg): mild
upper respiratory tract infection (most common TEAE) ([2]; single dose, n = 3): 10%
renal clearance ([3]; 20–160 mg dose range, single dose (Tables 3 and 4)): 5.81 to 8.68 L/h
recovered unchanged from urine ([3]; after 20–160 mg dosing, single dose (Tables 3 and 4)): 13.3–19.5%
Aet, mean (CV%) ([3]; single oral dose 30 mg, fasted): 5.708 (13.0) mg
CLR, mean (CV%) ([3]; single oral dose 30 mg, fasted): 8.683 (16.3) L h^−1
fe,t, mean (CV%) ([3]; single oral dose 30 mg, fasted): 19.022 (13.0) %
Aet, mean (CV%) ([3]; single oral dose 40 mg): 5.333 (18.8) mg
CLR, mean (CV%) ([3]; single oral dose 40 mg): 8.173 (38.1) L h^−1
fe,t, mean (CV%) ([3]; single oral dose 40 mg): 13.335 (18.8) %
Aet, mean (CV%) ([3]; single oral dose 60 mg): 11.677 (35.2) mg
CLR, mean (CV%) ([3]; single oral dose 60 mg): 7.242 (13.4) L h^−1
fe,t, mean (CV%) ([3]; single oral dose 60 mg): 19.472 (35.2) %
recovered unchanged from urine ([3]; within 24 hours): Approximately 20%
autism symptoms [4]: improved autism symptoms
toxicology findings [5]: testicular findings in a single species
AUC0–24, mean (CV%) ([6]; single oral dose 120 mg): 3737.2 (19.9) h*ng mL^−1
AUC0–∞, mean (CV%) ([6]; single oral dose 120 mg): 3828.3 (20.6) h*ng mL^−1
C max, mean (CV%) ([6]; single oral dose 120 mg): 727.8 (20.0) ng mL^−1
t max, median (range) ([6]; single oral dose 120 mg): 1.50 (1.00–1.50) h
t ½z, mean (CV%) ([6]; single oral dose 120 mg): 5.188 (9.9) h
AUC0–24, mean (CV%) ([6]; single oral dose 160 mg): 4350.0 (31.0) h*ng mL^−1
AUC0–∞, mean (CV%) ([6]; single oral dose 160 mg): 4466.8 (31.7) h*ng mL^−1
C max, mean (CV%) ([6]; single oral dose 160 mg): 796.3 (36.2) ng mL^−1
t max, median (range) ([6]; single oral dose 160 mg): 1.25 (1.00–2.00) h
t ½z, mean (CV%) ([6]; single oral dose 160 mg): 4.847 (14.1) h
